Source: ChEMBL document CHEMBL1255227, “Novel pyridylmethylamines as highly selective 5-HT(1A) superagonists” (J Med Chem, 2010)
Values belong to the compound of their own block, whether it stands above or below them.

Key:
[1] = Displacement of [3H]WAY-100635 from 5-HT1A receptor in pig cortex membranes; assay type: cell membranes, Sus scrofa
[2] = molecular target: D(1A) dopamine receptor (Sus scrofa, UniProt P50130); test: Displacement of [3H]SCH23390 from dopamine D1 receptor in pig striatal membranes
Sequence of D(1A) dopamine receptor (P50130 whole entry): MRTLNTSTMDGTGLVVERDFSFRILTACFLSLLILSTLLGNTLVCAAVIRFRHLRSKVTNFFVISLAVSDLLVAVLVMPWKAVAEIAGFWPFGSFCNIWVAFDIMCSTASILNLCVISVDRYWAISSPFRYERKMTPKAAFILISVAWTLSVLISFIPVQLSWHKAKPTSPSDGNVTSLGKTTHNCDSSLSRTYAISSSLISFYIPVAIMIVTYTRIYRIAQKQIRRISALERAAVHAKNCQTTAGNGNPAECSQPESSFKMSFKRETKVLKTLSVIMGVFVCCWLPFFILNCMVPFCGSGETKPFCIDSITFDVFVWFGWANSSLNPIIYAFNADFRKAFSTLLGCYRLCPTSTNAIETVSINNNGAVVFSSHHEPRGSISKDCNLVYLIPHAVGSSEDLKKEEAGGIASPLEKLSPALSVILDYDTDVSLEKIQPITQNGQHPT

[3] = molecular target: T1, D(2) dopamine receptor (Homo sapiens, UniProt P14416); test: Displacement of [3H]Spiperone from human dopamine D2 long receptor
T1 sequence (P14416 whole entry): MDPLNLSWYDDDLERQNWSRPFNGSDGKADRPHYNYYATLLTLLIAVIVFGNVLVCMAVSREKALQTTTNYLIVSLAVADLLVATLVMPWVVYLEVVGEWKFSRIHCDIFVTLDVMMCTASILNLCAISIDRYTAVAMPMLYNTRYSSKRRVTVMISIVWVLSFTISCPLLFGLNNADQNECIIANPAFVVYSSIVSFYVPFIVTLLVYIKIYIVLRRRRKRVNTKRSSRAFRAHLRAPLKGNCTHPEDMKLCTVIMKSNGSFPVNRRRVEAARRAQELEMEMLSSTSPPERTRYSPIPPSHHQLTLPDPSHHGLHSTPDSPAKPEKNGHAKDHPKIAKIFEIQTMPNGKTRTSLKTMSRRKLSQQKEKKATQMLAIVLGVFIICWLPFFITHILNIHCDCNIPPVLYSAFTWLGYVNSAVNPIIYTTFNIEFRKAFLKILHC
Method in brief: (§1)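 Membranes from CHO cells stably expressing the human receptor, at 5-20 μg protein/assay tube, were competed against [3H]spiperone at 0.1-0.4 nM final. […] IC50 came from sigmoid nonlinear regression.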

[4] = molecular target: 5-hydroxytryptamine receptor 2A (Sus scrofa, UniProt P50129); test: Displacement of [3H]Ketanserin from 5-HT2 receptor in pig cortex membranes; assay type: cell membranes
Sequence of 5-hydroxytryptamine receptor 2A (P50129 whole entry): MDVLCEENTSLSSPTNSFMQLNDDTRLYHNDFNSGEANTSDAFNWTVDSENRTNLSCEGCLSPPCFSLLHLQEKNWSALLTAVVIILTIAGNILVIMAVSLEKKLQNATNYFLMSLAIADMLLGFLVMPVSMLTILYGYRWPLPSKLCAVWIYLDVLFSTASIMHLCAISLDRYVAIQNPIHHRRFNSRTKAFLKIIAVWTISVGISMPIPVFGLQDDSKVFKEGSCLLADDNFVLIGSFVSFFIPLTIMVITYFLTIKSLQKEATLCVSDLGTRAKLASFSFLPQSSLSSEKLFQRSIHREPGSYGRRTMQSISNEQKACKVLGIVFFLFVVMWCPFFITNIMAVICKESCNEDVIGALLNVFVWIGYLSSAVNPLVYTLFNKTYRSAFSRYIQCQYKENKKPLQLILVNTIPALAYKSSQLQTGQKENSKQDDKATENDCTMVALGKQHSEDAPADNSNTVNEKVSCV

[5] = molecular target: D(3) dopamine receptor (Homo sapiens, UniProt P35462); test: Displacement of [3H]Spiperone from human dopamine D3 receptor; method in brief: as §1
Sequence of D(3) dopamine receptor (P35462 whole entry): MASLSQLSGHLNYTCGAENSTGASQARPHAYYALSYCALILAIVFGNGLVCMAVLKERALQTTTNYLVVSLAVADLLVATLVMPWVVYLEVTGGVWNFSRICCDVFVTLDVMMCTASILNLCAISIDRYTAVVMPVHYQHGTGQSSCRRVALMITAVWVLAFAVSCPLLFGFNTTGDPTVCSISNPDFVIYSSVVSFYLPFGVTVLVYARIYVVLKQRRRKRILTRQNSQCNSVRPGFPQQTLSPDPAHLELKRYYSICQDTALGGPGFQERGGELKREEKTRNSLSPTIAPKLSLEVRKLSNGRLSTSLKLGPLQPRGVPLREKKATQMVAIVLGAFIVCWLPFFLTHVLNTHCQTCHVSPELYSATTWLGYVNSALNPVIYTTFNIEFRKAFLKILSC

[6] = molecular target: T2, 5-hydroxytryptamine receptor 1A (Homo sapiens, UniProt P08908); test: Intrinsic activity at human 5-HT1A receptor expressed in CHO cells assessed as increase of serotonin-induced [35S]GTPgammaS binding; assay type: functional, cell-based
T2 sequence (P08908 whole entry): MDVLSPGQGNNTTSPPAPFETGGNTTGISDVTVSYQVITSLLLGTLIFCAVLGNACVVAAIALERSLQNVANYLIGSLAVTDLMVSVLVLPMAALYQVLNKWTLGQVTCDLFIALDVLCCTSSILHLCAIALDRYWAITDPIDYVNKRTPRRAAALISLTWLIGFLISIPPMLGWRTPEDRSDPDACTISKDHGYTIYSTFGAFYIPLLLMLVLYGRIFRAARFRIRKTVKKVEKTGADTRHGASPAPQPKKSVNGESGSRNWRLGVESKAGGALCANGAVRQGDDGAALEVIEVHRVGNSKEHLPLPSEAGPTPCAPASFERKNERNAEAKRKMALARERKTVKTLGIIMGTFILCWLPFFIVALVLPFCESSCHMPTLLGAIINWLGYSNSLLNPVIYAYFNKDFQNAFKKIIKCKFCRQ
Method in brief: (§2)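 Membranes from CHO cells stably expressing human 5-HT1A were incubated with 0.1 nM [35S]GTPγS and test compound at eight concentrations (0.01-10000 nM), in hexaduplicate. Values come from a mean curve of four experiments. Emax is expressed relative to the maximal serotonin effect.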

[7] = Displacement of [3H]Prazosin from adrenergic alpha1 receptor in pig cortex membranes; assay type: cell membranes, Sus scrofa
[8] = molecular target: T3, 5-hydroxytryptamine receptor 1A (Homo sapiens) (UniProt P08908); test: Intrinsic activity at human 5-HT1A receptor expressed in CHO cells assessed as increase of serotonin-induced [35S]GTPgammaS binding relative to serotonin; assay type: functional, cell-based; method in brief: as §2
T3 sequence (whole entry): T2 sequence (P08908 whole entry)

[9] = Displacement of [3H]8-OH-DPAT from 5-HT1A receptor in pig cortex membranes; assay type: cell membranes, Sus scrofa
[10] = Displacement of [3H]RX821002 from adrenergic alpha2 receptor in pig cortex membranes
[11] = molecular target: T4, D(4) dopamine receptor (Homo sapiens, UniProt P21917); test: Displacement of [3H]Spiperone from human dopamine D4.4 receptor; method in brief: as §1
T4 sequence (P21917 whole entry): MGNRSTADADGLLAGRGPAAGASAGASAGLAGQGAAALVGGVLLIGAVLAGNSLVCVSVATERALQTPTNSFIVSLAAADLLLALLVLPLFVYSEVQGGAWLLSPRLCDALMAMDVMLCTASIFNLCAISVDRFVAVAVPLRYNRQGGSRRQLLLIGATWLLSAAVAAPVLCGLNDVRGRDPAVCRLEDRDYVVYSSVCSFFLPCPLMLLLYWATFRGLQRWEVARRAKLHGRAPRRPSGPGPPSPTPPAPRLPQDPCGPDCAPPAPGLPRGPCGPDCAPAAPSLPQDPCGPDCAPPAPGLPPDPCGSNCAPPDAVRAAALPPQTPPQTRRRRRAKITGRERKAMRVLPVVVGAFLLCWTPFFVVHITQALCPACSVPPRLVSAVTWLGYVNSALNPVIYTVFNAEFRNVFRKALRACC

[12] = molecular target: T1, D(2) dopamine receptor; test: Displacement of [3H]Spiperone from human dopamine D2 short receptor; method in brief: as §1
[13] = system: Mus musculus; test: Antinociceptive activity against formalin-induced inflammatory pain in mouse assessed as reduction of paw licking at 1 mg/kg, ip; assay type: functional; set-up: scale not given: the % may be the effect or the level left; conditions: route intraperitoneal

Ki [1]: 4.2 nM | Ki [2]: 48000 nM | Ki [3]: 27000 nM | Ki [4]: 53000 nM | Ki [5]: 12000 nM | EC50 [6]: 16 nM | Ki [7]: 2800 nM | Emax [8]: 101% | Ki [9]: 1.1 nM | Ki [10]: 2800 nM | Ki [11]: 590 nM | Ki [12]: 28000 nM
SMILES: Cc1ccc(CNCC2(F)CCN(C(=O)c3coc4ccccc34)CC2)nc1

Ki [1]: 2.7 nM | Ki [2]: 45000 nM | Ki [3]: 20000 nM | Ki [4]: 22000 nM | Ki [5]: 8700 nM | EC50 [6]: 10 nM | Ki [7]: 2000 nM | Emax [8]: 124% | Ki [9]: 0.86 nM | Ki [10]: 1700 nM | Ki [11]: 460 nM | Ki [12]: 54000 nM
SMILES: Cc1ccc(CNCC2(F)CCN(C(=O)c3csc4ccccc34)CC2)nc1

Ki [1]: 6.2 nM | Ki [2]: 34000 nM | Ki [3]: 73000 nM | Ki [4]: 18000 nM | Ki [5]: 19000 nM | EC50 [6]: 17 nM | Ki [7]: 2300 nM | Emax [8]: 116% | Ki [9]: 1.8 nM | Ki [10]: 3500 nM | Ki [11]: 2000 nM | Ki [12]: 100000 nM
SMILES: Cc1ccc(CNCC2(F)CCN(C(=O)c3cc(Br)cs3)CC2)nc1

Ki [1]: 27 nM | EC50 [6]: 18 nM | Emax [8]: 91%
SMILES: Cc1ccc(CNCC2(F)CCN(C(=O)c3cccs3)CC2)nc1
Activity [13]: 45%

Further lines, the compound ahead of its results:

SMILES: Cc1ccc(CNCC2(F)CCN(C(=O)c3ccc(F)c(Cl)c3)CC2)nc1 [BEFIRADOL]
Ki [1]: 1.1 nM | Ki [2]: 26000 nM | Ki [3]: 15000 nM | Ki [4]: 23000 nM | Ki [5]: 10000 nM | Ki [7]: 4500 nM | Ki [9]: 0.33 nM | Ki [10]: 3700 nM | Ki [11]: 2000 nM | Ki [12]: 46000 nM

SMILES: Cc1ccc(CNCC2(F)CCN(C(=O)c3ccco3)CC2)nc1
Ki [1]: 62 nM | EC50 [6]: 15 nM | Emax [8]: 81% | Activity [13]: 35%
